Assay type in all cases: functional
For experiment [1], the system named is Candida albicans. In words: Antimicrobial activity against azole-resistant Candida albicans isolate CA10 assessed as growth at 4 ug/ml co-treated with 0.031 ug/ml calcineurin signaling inhibitor tacrolimus after 48 hrs by microdilution checkboard technique relative to control. Also on record: scale not given: the % may be the effect or the level left. The gist of the method: (§1)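 Checkerboard microdilution in RPMI 1640 (pH 7.0, 2% dextrose, 0.165 M MOPS). Azole dilutions run along columns and FK506 along rows, at 4× final concentration. Final inoculum 2.5 × 10^3 CFU/ml from Sabouraud-subcultured cells. Incubated 35°C for 48 h; OD read at 492 nm. Background from microorganism-free plates subtracted. Growth % = well OD / drug-free well OD. Triplicate on different days, values averaged.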
In general terms: In broth dilution the organism is exposed to a series of concentrations in liquid medium.

Experiment [2] concerns Candida albicans. Nature of the experiment: Antimicrobial activity against azole-resistant Candida albicans isolate CA10 assessed as growth at 0.5 ug/ml cotreated with 0.063 ug/ml calcineurin signaling inhibitor Tacrolimus after 48 hrs by microdilution checkboard technique relative to control. Also on record: scale not given: the % may be the effect or the level left. The essentials: (§2)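 Checkerboard microdilution in MOPS-buffered RPMI 1640 (pH 7.0, 2% dextrose). Final ranges: azole 0.125–128 μg/ml (FLC) or 0.008–8 μg/ml (ITR, VRC), tacrolimus 0.002–0.125 μg/ml; solvent 1% in single-drug wells. Inoculum 2.5 × 10^3 CFU/ml, 35°C, 48 h. Growth % = background-subtracted OD492 of each well / drug-free well. Triplicate on different days.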

Experiment [3] concerns Candida albicans. In words: Antimicrobial activity against azole-resistant Candida albicans isolate CA10 assessed as growth at 1 ug/ml cotreated with 0.063 ug/ml calcineurin signaling inhibitor Tacrolimus after 48 hrs by microdilution checkboard technique relative to control. Also on record: scale not given: the % may be the effect or the level left. The essentials: as §2

Experiment [4] has as its system Candida albicans. In words: Antimicrobial activity against azole-resistant Candida albicans isolate CA10 assessed as growth at 64 ug/ml co-treated with 0.031 ug/ml calcineurin signaling inhibitor tacrolimus after 48 hrs by microdilution checkboard technique relative to control. On the set-up: scale not given: the % may be the effect or the level left. The gist of the method:
as §1

Experiment [5] has as its system Candida albicans. Nature of the experiment: Antimicrobial activity against azole-resistant Candida albicans isolate CA10 assessed as growth at 0.125 ug/ml co-treated with 0.016 ug/ml calcineurin signaling inhibitor tacrolimus after 48 hrs by microdilution checkboard technique relative to control. On the set-up: scale not given: the % may be the effect or the level left. The essentials:
as §2

Experiment [6] deals with Candida albicans. Nature of the experiment: Antimicrobial activity against azole-resistant Candida albicans isolate CA10 assessed as growth at 8 ug/ml cotreated with 0.016 ug/ml calcineurin signaling inhibitor Tacrolimus after 48 hrs by microdilution checkboard technique relative to control. Also on record: scale not given: the % may be the effect or the level left. The essentials: (§3)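 CA10 in RPMI 1640 with 2% dextrose and 0.165 M MOPS, pH 7.0. Checkerboard used twofold dilutions, with azole alone in row H and the drug-free growth control in well H1. Final inoculum was 2.5 × 10^3 CFU/ml, incubated 35°C for 48 h, with OD read at 492 nm. Growth % = background-subtracted well OD / drug-free well OD. Run in triplicate on different days.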

Experiment [7] has as its system Candida albicans. Nature of the experiment: Antimicrobial activity against azole-resistant Candida albicans isolate CA10 assessed as growth at 32 ug/ml cotreated with 0.016 ug/ml calcineurin signaling inhibitor Tacrolimus after 48 hrs by microdilution checkboard technique relative to control. Also on record: scale not given: the % may be the effect or the level left. The essentials: as §3

Experiment [8] deals with Candida albicans. In words: Antimicrobial activity against azole-resistant Candida albicans isolate CA10 assessed as growth at 0.125 ug/ml cotreated with 0.008 ug/ml calcineurin signaling inhibitor tacrolimus after 48 hrs by microdilution checkerboard technique relative to control. On the set-up: scale not given: the % may be the effect or the level left. The essentials:
as §2

Experiment [9] has as its system Candida albicans. In words: Antimicrobial activity against azole-resistant Candida albicans isolate CA10 assessed as growth at 8 ug/ml cotreated with 0.002 ug/ml calcineurin signaling inhibitor Tacrolimus after 48 hrs by microdilution checkboard technique relative to control. Also on record: scale not given: the % may be the effect or the level left. The gist of the method: as §3

In experiment [10] the test system is Candida albicans. In words: Antimicrobial activity against azole-resistant Candida albicans isolate CA10 assessed as growth at 32 ug/ml cotreated with 0.002 ug/ml calcineurin signaling inhibitor Tacrolimus after 48 hrs by microdilution checkboard technique relative to control. Also on record: scale not given: the % may be the effect or the level left. The essentials: as §3

Experiment [11] relates to Candida albicans. In words: Antimicrobial activity against azole-resistant Candida albicans isolate CA10 assessed as growth at 128 ug/ml cotreated with 0.002 ug/ml calcineurin signaling inhibitor Tacrolimus after 48 hrs by microdilution checkboard technique relative to control. Also on record: scale not given: the % may be the effect or the level left. The gist of the method:
as §2

Experiment [12] has as its system Candida albicans. In words: Antimicrobial activity against azole-susceptible Candida albicans isolate CA14 assessed as lof reduction in colony count at 10 ug/ml cotreated with calcineurin signaling inhibitor Tacrolimus after 48 hrs by XTT assay. The essentials: (§4)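 Same time-kill setup (10^5 CFU/ml start, azole ± 0.016 μg/ml FK506, 35°C). At each time point, aliquots were mixed 1:1 with XTT (0.5 g/liter in Ringer's lactate) plus 10 μM menadione final. Incubation was in the dark for up to 2 h at 35°C, then formazan was read at 492 nm. OD was converted to CFU via a standard curve (Y = 4.2610x + 4.2087). Triplicate.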
A general note: Tetrazolium dyes change colour on reduction, which living cells bring about.

For experiment [13], the system named is Candida albicans. In words: Antimicrobial activity against azole-resistant Candida albicans isolate CA10 assessed as growth at 4 ug/ml cotreated with 0.008 ug/ml calcineurin signaling inhibitor tacrolimus after 48 hrs by microdilution checkerboard technique relative to control. Also on record: scale not given: the % may be the effect or the level left. The essentials:
as §3

In experiment [14] the test system is Candida albicans. In words: Antimicrobial activity against azole-resistant Candida albicans isolate CA10 assessed as growth at 128 ug/ml cotreated with 0.004 ug/ml calcineurin signaling inhibitor Tacrolimus after 48 hrs by microdilution checkboard technique relative to control. On the set-up: scale not given: the % may be the effect or the level left. The gist of the method: as §2

Experiment [15] deals with Candida albicans. In words: Antimicrobial activity against azole-resistant Candida albicans isolate CA10 assessed as growth at 0.031 ug/ml after 48 hrs by microdilution checkerboard technique relative to control. The essentials: as §1
In experiment [16] the test system is Candida albicans. Nature of the experiment: Antimicrobial activity against azole-resistant Candida albicans isolate CA10 assessed as growth at 0.002 ug/ml after 48 hrs by microdilution checkerboard technique relative to control. The essentials: as §2
In experiment [17] the test system is Candida albicans. Nature of the experiment: Antimicrobial activity against azole-resistant Candida albicans isolate CA10 assessed as log reduction in colony count at 10 ug/ml co-treated with calcineurin signaling inhibitor tacrolimus after 48 hrs by XTT assay. The essentials: as §4
For experiment [18], the system named is Candida albicans. Nature of the experiment: Antimicrobial activity against azole-susceptible Candida albicans isolate CA129 after 48 hrs by broth microdilution method. As to conditions: isolate CA129, 48 h. The essentials: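 CLSI M27-A2 broth microdilution was run in RPMI 1640 (pH 7.0, 2% dextrose, 0.165 M MOPS). Inoculum was 2.5 × 10^3 CFU/ml, incubated 35°C for 48 h without shaking. Plates were read visually (0–5 scale) and at OD 492 nm. MIC80 = lowest concentration giving an 80% absorbance decrease vs drug-free control. Triplicate.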

The test system of experiment [19] is Candida albicans. Nature of the experiment: Antimicrobial activity against azole-resistant Candida albicans isolate CA10 co-treated with calcineurin signaling inhibitor tacrolimus after 48 hrs by microdilution checkerboard technique. As to conditions: isolate CA10, 48 h. The gist of the method:
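Checkerboard microdilution in MOPS-buffered RPMI 1640 (pH 7.0, 2% dextrose) with 2.5 × 10^3 CFU/ml for 48 h at 35°C. Final FK506 was 0.002–0.125 μg/ml. Azole finals were FLC 0.125–128 μg/ml, and ITR and VRC 0.008–8 μg/ml. MIC80 is an 80% OD492 decrease vs drug-free control. Interaction was scored by FICI (synergy ≤0.5, antagonism >4) and by ΔE from triplicates.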

Experiment [20] has as its system Candida albicans. In words: Antimicrobial activity against azole-resistant Candida albicans isolate CA10 assessed as growth at 0.125 ug/ml cotreated with 0.125 ug/ml calcineurin signaling inhibitor Tacrolimus after 48 hrs by microdilution checkboard technique relative to control. Also on record: scale not given: the % may be the effect or the level left. The essentials: as §2

The structures appear in SMILES notation. Values after ≈ are worked out from the molar mass of the structure shown.

Broadly, the MIC is the least concentration at which growth counts as inhibited. As for `OC(Cn1cncn1)(Cn1cncn1)c1ccc(F)cc1F` [FLUCONAZOLE], the Activity in [1] is 16%; in experiment [2], 13%; in [3], 18%; in experiment [4], 13%; in experiment [5] it was 38%; in experiment [6], 19%. For the same molecule, the Activity came to 18% in [7]; 60% in experiment [8]; 38% in experiment [9]; 36% in experiment [10]; 44% in [11]; 1.51 in experiment [12]. The Activity is listed as 30% in [13]; 45% in experiment [14]; 93% in [15]; 97% in [16]; 2.37 in experiment [17]; 25% in experiment [20]. Further, the MIC was 0.5 µg/mL (≈ 1.63 µM) in experiment [18] and 0.25 µg/mL in experiment [19].

These data come from ChEMBL document CHEMBL1151472, “In vitro interactions between tacrolimus and azoles against Candida albicans determined by different methods” (2008).
